Assay outcomes deposited in PubChem by Broad Institute.
T cruzi growth = blocks T. cruzi growth in NIH3T3 culture | T. cruzi beta-gal in NIH3T3, GalScreen luminescence, 90 h | inhibition, % at 8.34 µM | 77,000 tested, 5.9% active | AID 624255;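 active means mean inhibition above about 93%, with at least 55% of replicates each passing it, limit read from the data, passing the limit was not always enough; inconclusive means only one of those two conditions holds; inactive means neither condition holds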
Pf Dd2 inh = P. falciparum Dd2 growth inhibition. SYBR Green, 72 h; active compounds read low. activity change, % at 10 µM. 94,000 tested, 2.3% active; in the data active means activity change below about -80%; inconclusive means no clear call, values can overlap the other calls
GASC1 inh = KDM4C (human) demethylase inhibition; GST-KDM4C 2-372, H3K9me3 peptide, LANCE TR-FRET; inhibition, % at 12.5 µM; AID 720574; Q9H3R0; 96,000 tested, 0.15% active;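 active means mean replicate inhibition above about 25%, with at least 55% of replicates also reaching it, limit read from the data, passing the limit was not always enough; inconclusive means only one of those two conditions met; inactive means neither condition met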
Target sequence (Q9H3R0 2-372 limits assumed): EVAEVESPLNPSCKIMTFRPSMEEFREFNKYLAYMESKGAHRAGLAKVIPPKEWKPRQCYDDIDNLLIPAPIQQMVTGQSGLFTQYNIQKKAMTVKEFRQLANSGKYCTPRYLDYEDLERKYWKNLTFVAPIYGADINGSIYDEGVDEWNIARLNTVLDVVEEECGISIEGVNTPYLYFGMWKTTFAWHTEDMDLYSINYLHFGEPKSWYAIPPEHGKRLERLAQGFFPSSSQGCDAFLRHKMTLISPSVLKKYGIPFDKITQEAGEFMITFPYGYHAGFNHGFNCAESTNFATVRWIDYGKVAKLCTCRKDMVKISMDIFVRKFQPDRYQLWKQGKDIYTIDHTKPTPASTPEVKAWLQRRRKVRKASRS
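Material: GST-tagged GASC-1 (JMJD2C) catalytic fragment, aa 2-372 / Quantity: enzyme final amount 10 nM / Medium: HEPES buffer, pH 7.5, plus ascorbate / Doses: one test concentration per compound / Incubation: 30 min reaction, 60 min detection, RT / Measured by: LANCE TR-FRET / Read-out: inhibition from TR-FRET ratio decrease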
IDH1 R132H inh = blocks human IDH1 R132H reductase activity; O75874; diaphorase/resazurin fluorescence, 60 min; inhibition, % at 10 µM; 70,000 tested, 0.18% active; in the data active means inhibition above about 34%; inconclusive means no clear call, values can overlap the other calls; inactive means below about 11%
Hits are given with their value; - = inactive; ? = inconclusive; . = no result shown; ! = not active in a repeat. This is a sample that favours compounds with a hit; in the whole collection about 5.8% have one here.

SMILES	T cruzi growth	Pf Dd2 inh	GASC1 inh	IDH1 R132H inh
COc1cc(NC(=O)CSc2nnc(-c3ccncc3)n2-c2ccc(C)cc2)cc(OC)c1	.	.	.	-
CC(C)(C)S(=O)N1Cc2cc(C(=O)NCc3ccc4c(c3)OCO4)nc(-c3cccc(-c4cc5ccccc5o4)c3)c2[C@H]1CCO (stereo not given in full)	.	-93.3	-	.
CCc1cc(=O)oc2cc(OCc3cc(C(=O)OC)oc3C)ccc12	.	.	.	-
CCCN(C)C[C@H]1OCCCC[C@@H](C)Oc2ccc(NS(=O)(=O)c3ccc(OC)cc3)cc2C(=O)N([C@@H](C)CO)C[C@H]1C	-	-88	-	-
O=C(CSc1nc2ccccc2c(=O)n1-c1ccc(Cl)cc1)Nc1ccc(Cl)cc1Cl	.	.	.	-
Cc1ccc(-n2ncc(N(C)N3CC(C)(C)C3=O)c(Cl)c2=O)cc1	.	.	.	-
c1cncc(-c2ccc(C3[C@@H]4CN(Cc5nccs5)C[C@H]3N4)cc2)c1 (stereo not given in full)	.	-88!	-	.
C[C@H]1CN([C@@H](C)CO)S(=O)(=O)c2ccc(-c3ccccc3)cc2O[C@@H]1CN(C)Cc1cccnc1	116.2	-	-	.
C[C@@H]1CCCCO[C@@H](CN(C)C(=O)Nc2cccc3ccccc23)[C@@H](C)CN([C@H](C)CO)C(=O)c2cc(NS(=O)(=O)c3ccc(F)cc3)ccc2O1	-	-	-	-
COc1cc2c(c(OC)c1OC)CCc1cc(O)c(O)cc1-2	.	.	.	-
CC(=O)O[C@@H]1CC(=O)OC(C)(C)C2CC(=O)[C@]3(C)C(CC[C@@]4(C)[C@H](c5ccoc5)OC(=O)[C@H]5O[C@]543)[C@]21C (stereo not given in full)	.	.	.	-
CC(C)n1nnc(CC(=O)NN)n1	.	.	.	-
C[C@@H]1CN([C@H](C)CO)C(=O)c2cccc(NC(=O)C3CCCCC3)c2O[C@@H]1CN(C)Cc1ccc(C(=O)Nc2ccccc2N)cc1	-	-84	-	-
COc1ccc2c3c([nH]c2c1)[C@H](CO)N(Cc1cc(F)ccc1F)CC31CCN(C(=O)CN(C)C)CC1	.	-81	-	.
CC(C)C#Cc1ccc2c(c1)O[C@H](CN(C)Cc1ccncc1)[C@H](C)CN([C@@H](C)CO)S2(=O)=O	104.8	-	-	-
CCCN(C)C[C@H]1OCCCC[C@H](C)Oc2ccc(NS(=O)(=O)c3ccc(F)cc3)cc2C(=O)N([C@@H](C)CO)C[C@@H]1C	-	-85	-	-
COC(=O)c1ccccc1NC(=O)CSc1nnnn1-c1ccccc1OC	.	.	.	-
C[C@H]1CCCCO[C@H](CN(C)Cc2ccc(C(F)(F)F)cc2)[C@@H](C)CN([C@@H](C)CO)C(=O)c2cc(NC(=O)CCCN(C)C)ccc2O1	-	-86	-	.
Cc1ccc(S(=O)(=O)N(C)C[C@@H]2OCCCC[C@H](C)Oc3ccc(NC(=O)Nc4cccc5ccccc45)cc3C(=O)N([C@H](C)CO)C[C@H]2C)cc1	.	-82	-	-
Cc1cc2nn(-c3cccc4ccccc34)nc2cc1NC(=O)COc1ccc([N+](=O)[O-])cc1	.	.	.	-
C[C@@H]1CN([C@@H](C)CO)C(=O)c2cccc(NC(=O)CCCCCC(=O)Nc3ccccc3N)c2O[C@@H]1CN(C)Cc1ccccc1	.	-87	-	.
COc1ccccc1S(=O)(=O)N(C)C[C@H]1Oc2cc(C#CCC3CCCC3)ccc2S(=O)(=O)N([C@H](C)CO)C[C@@H]1C	.	-	-	-
CN1c2ccc(C#Cc3cccnc3)cc2[C@@H]2[C@@H](CCN2C(=O)C2CCC2)[C@@H]1CO	.	-87	-	.
C[C@@H]1CN([C@H](C)CO)C(=O)c2cccc(NC(=O)c3nc4ccccc4s3)c2O[C@H]1CN(C)Cc1ccc(C(F)(F)F)cc1	-	-	-	.
C[C@H](CO)N1C[C@H](C)[C@H](CN(C)Cc2ccc(Cl)c(Cl)c2)Oc2c(NC(=O)CCCCCC(=O)Nc3ccccc3N)cccc2C1=O	.	-88	-	-
SMILES	T cruzi growth	Pf Dd2 inh	GASC1 inh	IDH1 R132H inh
O=C(c1cccc(F)c1)N1CC(=O)N2[C@H](CO)[C@H](c3ccc(-c4cccnc4)cc3)[C@H]2C1	.	-85.8	-	.
COc1ccc2c3c([nH]c2c1)[C@@H](CO)N(C(=O)Nc1cccc(F)c1)CC31CN(CC2CCOCC2)C1	.	-93.0	-	.
C[C@@H]1CCCCO[C@@H](CN(C)S(=O)(=O)c2cccs2)[C@H](C)CN([C@H](C)CO)C(=O)c2cc(NS(=O)(=O)c3ccc(Cl)cc3)ccc2O1	-	-	-	-
COc1ccc2c3c([nH]c2c1)[C@@H](CO)N(Cc1ccccc1)CC31CN(C(=O)Cc2ccccc2)C1	.	-84	.	.
COc1cc(/C(C)=C/C(C)(O)C(C)O)oc(=O)c1C (stereo not given)	.	.	.	-
C[C@H](CO)N1C[C@H](C)[C@@H](CN(C)Cc2ccc(C(=O)Nc3ccccc3N)cc2)Oc2ccc(NC(=O)Nc3ccc4c(c3)OCO4)cc2CC1=O	-	-83	-	-
COc1cccc(-c2ccc([C@@H]3[C@@H](C#N)N(C(=O)Cc4ccncc4)[C@@H]3CO)cc2)c1	-	-	-	.
COc1ccc(S(=O)(=O)N(C)C[C@@H]2OCCCC[C@H](C)Oc3ccc(NC(=O)Nc4cccc5ccccc45)cc3C(=O)N([C@H](C)CO)C[C@H]2C)cc1	-	-86.2	-	-
C[C@H](CO)N1C[C@H](C)[C@@H](CN(C)Cc2ccccc2)Oc2ncc(C#CCc3ccccc3)cc2C1=O	.	-	-	.
C[C@H]1CN([C@@H](C)CO)C(=O)c2cccc(NC(=O)C3CC3)c2O[C@@H]1CN(C)Cc1ccc(C(=O)Nc2ccccc2N)cc1	-	-	-	-
Cn1c(=O)c2c(nc(N3CCOCC3)n2CCCN)n(C)c1=O	.	.	.	-
C[C@@H]1CN([C@H](C)CO)C(=O)c2cc(NC(=O)C3CCCCC3)ccc2O[C@@H](C)CCCCO[C@@H]1CN(C)S(=O)(=O)c1ccccc1	-	-82	-	.
CO[C@H]1CN(C)C(=O)c2ccc(NS(=O)(=O)CC(F)(F)F)cc2OC[C@H](C)N(C)C[C@@H]1C	.	-87	-	.
O=C(c1ccc2c(c1)OCO2)N1CC(=O)N2[C@H](CO)[C@H](c3ccc(C#Cc4ccccc4)cc3)[C@H]2C1	.	-81.9	-	.
COC(=O)C1C(=O)c2c([nH]c(C(=O)OC(C)C)c2C)CC1C (stereo not given)	.	.	.	-
COc1ccc(-c2ccc([C@@H]3[C@H]4CN(C(=O)NC(C)C)CC(=O)N4[C@H]3CO)cc2)cc1	.	-87.4	-	.
COc1cc(C2c3cc(O)c(OC)cc3CC(CO)C2CO[C@@H]2O[C@H](CO)[C@@H](O)[C@H](O)[C@H]2O)ccc1O (stereo not given in full)	.	.	.	-
CC(C)C#Cc1ccc([C@@H]2[C@H](CO)N3CCCCN(C(=O)c4ccc5c(c4)OCO5)C[C@@H]23)cc1	-	-82.7	-	.
CC(C)CC#Cc1ccc2c(c1)O[C@@H](CN(C)Cc1cccc(F)c1)[C@H](C)CN([C@H](C)CO)S2(=O)=O	-	-92	-	-
